Screening results from PubChem.
MBD2 DNA inh: blocks human MBD2 binding to methylated DNA | actives 0.31% (n = 370,000) | AID 686964 | TR-FRET, MBD2 binding to methylated oligonucleotide | inhibition, % at 4.4 µM; in the data active = inhibition above about 13%
CASP6 VEID inh: inhibitors of human caspase-6. P55212. purified caspase-6, Z-VEID-R110 cleavage fluorescence. inhibition, % at 12.5 µM. actives 0.53% (n = 350,000). AID 686996;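 active = mean inhibition across replicates at least about 35%, with every replicate also reaching that limit, limit read from the data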
Target sequence (P55212 24-179 limits assumed): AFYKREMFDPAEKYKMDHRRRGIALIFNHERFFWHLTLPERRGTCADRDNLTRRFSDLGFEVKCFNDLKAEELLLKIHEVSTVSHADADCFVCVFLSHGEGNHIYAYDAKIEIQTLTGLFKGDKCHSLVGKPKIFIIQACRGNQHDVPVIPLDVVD
Target sequence (P55212 194-293 limits assumed): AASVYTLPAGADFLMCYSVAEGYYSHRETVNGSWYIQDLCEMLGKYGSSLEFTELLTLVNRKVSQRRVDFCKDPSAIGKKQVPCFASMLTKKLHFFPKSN
LEDGF integ inh: blocks HIV-1 LEDGF/p75-dependent DNA integration. actives 0.64% (n = 370,000). TR-FRET IN-LEDGF/p75 DNA integration, Eu/Cy5. inhibition, % at 3.7 µM;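 active = inhibition above the screen-wide mean plus 3 SD, cut at about 13% in these data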;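 also: signal is the Cy5 over europium emission ratio at 671 and 618 nm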
NSD2 inh: inhibitors of human histone methyltransferase NSD2; O96028; NSD2 peptide methylation, AlphaScreen, 120 min; inhibition, % at 12.5 µM; actives 0.54% (n = 310,000); in the data active = inhibition above about 50%
TDP2 absorb: blocks human TDP2 phosphodiesterase activity; actives 0.34% (n = 370,000); inhibition, % at 12.8 µM; recombinant TDP2, T5PNP hydrolysis, p-nitrophenol absorbance 415 nm;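 active = inhibition above the mean of all tested compounds plus 3 SD, set per campaign, cut at about 25% in these data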
Target sequence (O95551 whole entry, looked up): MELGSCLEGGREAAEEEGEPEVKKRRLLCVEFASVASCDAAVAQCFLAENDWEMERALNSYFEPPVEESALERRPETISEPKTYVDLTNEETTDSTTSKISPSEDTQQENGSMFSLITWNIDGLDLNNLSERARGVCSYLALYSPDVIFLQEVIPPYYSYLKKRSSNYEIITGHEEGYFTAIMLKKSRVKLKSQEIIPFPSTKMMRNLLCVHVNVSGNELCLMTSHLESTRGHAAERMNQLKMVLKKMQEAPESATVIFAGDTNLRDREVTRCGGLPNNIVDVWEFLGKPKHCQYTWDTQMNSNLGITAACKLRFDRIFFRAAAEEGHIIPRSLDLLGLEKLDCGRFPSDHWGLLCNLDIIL
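Material: recombinant human TDP2; quantity: TDP2 enzyme at 120 nM final; medium: Tris-HCl pH 7.5 with MgCl2; compound: single concentration, 12.8 µM nominal, with 1% DMSO; incubation: 2 h enzyme incubation at 37 °C; signal: epi absorbance; measure: percent inhibition; benchmarks: high control without enzyme, low control DMSO plus TDP2; repeats: singlicate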
UHRF1 binding: human UHRF1 methylated DNA binding inhibitors; Q96T88; actives 0.75% (n = 370,000); UHRF1 binding to methylated oligo, TR-FRET; AID 687016; inhibition, % at 4.4 µM;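 also: UHRF1 SRA domain binding a hemimethylated CpG hairpin DNA probe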
UHRF1 DNA bind: counter-screen for MBD2 inhibitors: human UHRF1 methylated DNA binding inhibitors | shares compounds with MBD2 DNA inh | actives 25% (n = 1,000) | AID 720530 | inhibition, % at 4.4 µM | UHRF1 binding to methylated oligonucleotide, TR-FRET;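 also: UHRF1 SRA domain binding a labeled hemimethylated CpG hairpin DNA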
MBD2 DBD conf: MBD2-DBD methyl-DNA binding inhibition, TR-FRET confirmation | shares compounds with MBD2 DNA inh | TR-FRET MBD2-DBD binding to methylated oligonucleotide | inhibition, % at 4.4 µM | actives 26% (n = 1,000) | AID 720531; in the data active = inhibition above about 14%
Numbers stand for hits; 0 = inactive; - = no result given; + = active, no number. The list is not random: actives were taken first. Their share in the collection is about 1.9%. Rule as the data show it, unless noted: active = inhibition above about 21%; inactive = the rest.

SMILES	MBD2 DNA inh	CASP6 VEID inh	LEDGF integ inh	NSD2 inh	TDP2 absorb	UHRF1 binding	UHRF1 DNA bind	MBD2 DBD conf
C[C@H]1CN([C@@H](C)CO)C(=O)c2c(c3ccccc3n2C)-c2ccccc2CO[C@@H]1CN(C)Cc1ccc(O)cc1	-	0	-	-	-	-	-	-
COc1ccccc1S(=O)(=O)N(C)C[C@H]1Oc2cc(C#CCC3CCCC3)ccc2S(=O)(=O)N([C@H](C)CO)C[C@H]1C	13.5	0	0	-	0	22.2	0	0
COc1cc(OC)cc(C(=O)Nc2ccc3c(c2)CCCN3C(=O)c2cccs2)c1	25	0	0	0	0	0	0	0
CCN(c1ccccc1)S(=O)(=O)c1cc(C(=O)O)ccc1C	25	-	0	+	0	60	51	27
O=C(C[C@@H]1CC[C@@H]2[C@H](COC[C@H](O)CN2Cc2cc(F)ccc2F)O1)N[C@@H]1CCN(Cc2ccccc2)C1	-	0	-	-	-	-	-	-
COc1ncccc1-c1cc2nc(NCCCN(C)C)n(C)c(=O)c2s1	14	0	0	0	0	0	30	17
Cc1ccc(C(=O)Nc2nc(-c3ccco3)c(-c3ccco3)s2)o1	40	0	85	0	0	88	0	0
C[C@@H]1CN([C@@H](C)CO)C(=O)Cc2cc(NS(=O)(=O)c3cn(C)cn3)ccc2O[C@H]1CN(C)C	-	0	-	-	-	-	-	-
O=C(NCc1cccc(Cl)c1)c1ccc(-n2ccnc2)c2ccoc12	14	0	0	0	0	22	0	0
Cc1ccc(CC(=O)Nc2cccc(C)n2)cc1	15	-	0	0	0	0	0	0
CCOc1ccc(NC(=O)NN2C(C)CCCC2C)cc1 (stereo not drawn)	102	0	0	0	0	0	0	0
CC(=O)c1c(C)oc2c1cc(O)c1ccccc12	0	0	0	-	0	0	-	-
Cc1nc2c(C)c(C)c(C)c(C)c2nc1C	0	0	0	0	0	0	-	-
CC(C)(C)Nc1scc(-c2ccccc2)[n+]1-c1ccccc1	18	0	0	0	0	0	0	0
Cc1ccc(/C=C/C(=O)Nc2ncc(C)s2)o1	0	0	0	0	0	0	-	-
CCOC(=O)c1cnc2ccccc2c1NCCO	0	-	0	0	0	0	-	-
CCCCCCC12C(=Cc3cc(C)ccc31)c1ccccc1C(CC(=O)NCc1ccccc1)N2C(=O)OC (stereo not drawn)	29	0	0	-	0	54	0	0
C[C@H](CO)N1C[C@H](C)[C@@H](CN(C)CC2CCCCC2)OCCCC[C@H](C)Oc2ccc(NS(=O)(=O)c3ccccc3)cc2C1=O	-	0	-	-	-	-	-	-
CCCc1nnc(NC(=O)CCC(=O)N2CCN(c3ccccn3)CC2)s1	14	-	0	0	0	0	0	0
Cc1ccccc1NC(=O)c1ccc(CN2CCc3ccccc3C2)cc1	34	-	0	0	0	0	0	0
Cc1noc(C)c1NC(=O)Nc1ccc2c(c1)C(=O)N([C@@H](C)CO)C[C@H](C)[C@@H](CN(C)S(C)(=O)=O)OCCCC[C@@H](C)O2	-	0	-	-	-	-	-	-
CC(/C=C1\SC(=S)N(NC(=O)c2ccc(C)cc2)C1=O)=C\c1ccccc1	-	-	-	0	-	-	-	-
O=C(Nc1ccc(F)c(C(F)(F)F)c1)Nc1nnc(-c2ccncc2)s1	15	-	0	0	0	0	0	0
Cc1cccc(Cn2cc(SCC(=O)Nc3nccs3)c3ccccc32)c1	30	0	0	-	0	0	0	0
O=C(Nc1cccc(Br)c1)c1ccc(CSc2ccccc2)cc1	0	0	0	0	0	0	-	-
SMILES	MBD2 DNA inh	CASP6 VEID inh	LEDGF integ inh	NSD2 inh	TDP2 absorb	UHRF1 binding	UHRF1 DNA bind	MBD2 DBD conf
C[C@@H]1CCCCO[C@@H](CN(C)C(=O)NC2CCCCC2)[C@@H](C)CN([C@@H](C)CO)C(=O)c2cc(NC(=O)Nc3ccc(F)cc3)ccc2O1	-	0	-	-	-	-	-	-
COC(=O)c1ccc(NC(=O)CCc2nnc3ccc(NCc4ccco4)nn23)cc1	14	0	0	0	0	0	0	0
Cc1ccc(C)c(NC(=O)Cn2nc(C)c3ccccc3c2=O)c1	17	-	0	0	0	0	0	0
C[C@@H]1CN([C@@H](C)CO)C(=O)c2cc(NS(=O)(=O)c3cccs3)ccc2O[C@H]1CN(C)S(=O)(=O)c1ccc(F)cc1	-	0	-	-	-	-	-	-
Cc1ccc(S(=O)(=O)N(C)C[C@H]2OCCCC[C@@H](C)Oc3ccc(NC(=O)NC4CCCCC4)cc3C(=O)N([C@H](C)CO)C[C@H]2C)cc1	-	0	-	-	-	-	-	-
CC(C)CC#Cc1ccc2c(c1)O[C@@H](CN(C)C)[C@@H](C)CN([C@H](C)CO)S2(=O)=O	-	0	-	-	-	-	-	-
C[C@H](CO)N1C[C@H](C)[C@@H](CN(C)C(=O)c2ccccc2)Oc2cc(C3=CCCCC3)ccc2S1(=O)=O	-	0	-	-	-	-	-	-
O=C(COC(=O)CN1C(=O)c2ccccc2C1=O)Nc1ccccc1[N+](=O)[O-]	19	0	0	0	0	24	0	0
O=C(C[C@H]1CC[C@@H](NC(=O)Nc2ccccc2)[C@H](CO)O1)NCc1ccccn1	-	0	-	-	-	-	-	-
COc1ccc(NC(=O)N(C)C[C@@H]2Oc3ncc(C#C[C@@H](C)O)cc3C(=O)N([C@H](C)CO)C[C@H]2C)cc1	-	0	-	-	-	-	-	-
C[C@@H]1CCCCO[C@H](CN(C)Cc2ccc3c(c2)OCO3)[C@H](C)CN([C@@H](C)CO)C(=O)c2cc(NS(=O)(=O)c3ccc(Cl)cc3)ccc2O1	-	0	-	-	-	-	-	-
NC(CO)c1csc(Nc2ccc(C(F)(F)F)cn2)n1 (stereo not drawn)	0	0	0	0	0	0	-	-
O=C(N[C@@H]1CC[C@H](CCn2cc(-c3ccccn3)nn2)O[C@@H]1CO)c1cccnc1	-	0	-	-	-	-	-	-
CCOC(=O)c1cnc2c(cnn2C)c1NCc1ccc(OC)cc1	44	0	0	-	0	0	0	0
COc1cccc(-c2ccc([C@@H]3[C@@H](CO)N4C(=O)CN(C(=O)C5CCC5)C[C@H]34)cc2)c1	-	0	-	-	-	-	-	-
O=C(NCCCN1CCOCC1)C(=O)NCc1ccc(Cl)cc1	13	0	0	0	0	0	0	0
Clc1ccc2c(c1)-c1ccccc1C1=NCCN12	22	0	0	0	0	0	0	42
COc1ccc(S(=O)(=O)N(C)C[C@@H]2Oc3cc(C#CC4CCCCC4)ccc3S(=O)(=O)N([C@@H](C)CO)C[C@@H]2C)cc1	17.4	0	0	-	0	26.7	0	0
O=C1NC2c3c(Cl)sc(Cl)c3C(=O)C2O1 (stereo not drawn)	14.5	69.3	0	0	0	34.8	32.3	16.1
CCCCn1c(N)c(N(CC(C)C)C(=O)C(C)SCc2nc3sc(C)c(C)c3c(=O)[nH]2)c(=O)[nH]c1=O (stereo not drawn)	20.4	0	0	0	0	0	0	0
CNC(=O)c1c(NC(=O)c2ccc(S(=O)(=O)N3CCCCC3)cc2)sc2c1CCN(C(C)C)C2	16	0	0	0	0	0	0	0
COc1ccc(C(N)c2csc(Nc3cc(Oc4ccccc4)ncn3)n2)cc1 (stereo not drawn)	0	0	0	0	0	0	-	-
CC(=O)N(C)C[C@H]1Oc2ncc(C3=CCCC3)cc2C(=O)N([C@@H](C)CO)C[C@@H]1C	-	0	-	-	-	-	-	-
CCn1cnc2cc(NC(=O)COc3ccc(C)cc3)ccc21	15	0	0	0	0	0	0	0
